Laboratory results as given in PMC3220761 (ACS chemical biology, 2011).
Several values for one entry are separate records, joined by “and”; a condition that tells them apart may be missing. Identical values can stand only once. Like-named read-outs stand apart in the source and are kept apart here.

What was measured:
[1] = target: T1, α/β1 20S proteasome complex (Salinispora tropica, UniProt A4X744); experiment: Proteasome inhibition; type: biochemical
T1 sequence (A4X744 54-279): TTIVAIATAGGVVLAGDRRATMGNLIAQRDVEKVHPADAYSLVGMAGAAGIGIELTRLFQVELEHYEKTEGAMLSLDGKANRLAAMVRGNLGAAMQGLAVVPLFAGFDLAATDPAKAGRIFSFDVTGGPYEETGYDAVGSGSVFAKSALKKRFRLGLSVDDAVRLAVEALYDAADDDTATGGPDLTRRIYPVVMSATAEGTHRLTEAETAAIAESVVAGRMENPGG
T1 sequence (A4X745 1-260 partner): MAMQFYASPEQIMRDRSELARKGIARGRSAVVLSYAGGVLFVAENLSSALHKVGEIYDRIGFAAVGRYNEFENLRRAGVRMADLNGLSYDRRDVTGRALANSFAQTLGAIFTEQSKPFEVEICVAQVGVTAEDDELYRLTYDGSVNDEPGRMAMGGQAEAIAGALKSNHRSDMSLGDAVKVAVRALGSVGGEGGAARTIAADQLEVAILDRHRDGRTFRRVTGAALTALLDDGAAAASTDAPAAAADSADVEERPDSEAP

[2] = target: T2, α/SalI 20S proteasome complex (Salinispora tropica, UniProt A4X3P0); experiment: Proteasome inhibition; type: biochemical; conditions: for fold increase in IC50 with the α/SalI complex in comparison to the α/β1 complex (resistance): α/SalI versus α/β1
T2 sequence (A4X3P0 49-282): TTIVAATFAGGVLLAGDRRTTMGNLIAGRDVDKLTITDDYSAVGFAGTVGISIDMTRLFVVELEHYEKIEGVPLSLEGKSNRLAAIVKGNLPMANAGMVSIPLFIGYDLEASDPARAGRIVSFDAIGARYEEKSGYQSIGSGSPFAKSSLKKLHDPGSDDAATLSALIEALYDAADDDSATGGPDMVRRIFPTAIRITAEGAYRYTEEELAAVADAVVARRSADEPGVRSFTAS
T2 sequence (A4X745 1-260 partner): T1 sequence (A4X745 1-260 partner)

[3] = target: T3, α/β1 A49V proteasome complex (Salinispora tropica, UniProt A4X744, A102V); experiment: Proteasome inhibition; type: biochemical
T3 sequence (A4X744 54-279 A102V): T1 sequence (A4X744 54-279)
T3 sequence (A4X745 1-260 partner): T1 sequence (A4X745 1-260 partner)

[4] = target: T2, α/SalI 20S proteasome complex; experiment: Time-dependence of inhibition, α/SalI; type: biochemical; conditions: 0.5–100 μM inhibitor, Z-VKM-amc, 3.5 h, 30 °C
How it was run: (§1)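 Purified S. tropica α/β1 or α/SalI complex (His6-α, E. coli-expressed) in 50 mM Tris-HCl pH 8.0. Test compound (0.5–100 μM final) and 40 μM Z-VKM-amc were pre-warmed to 30 °C. Pre-warmed enzyme was added to 20 μg ml−1 (27 nM) final. Fluorescence (ex 355/em 460 nm) was read every minute for 3.5 h at a constant 30 °C.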

[5] = target: T2, α/SalI 20S proteasome complex; experiment: Irreversibility of inhibition; type: biochemical; conditions: 250 μM inhibitor for 1.5 h at 30 °C, Z-VKM-amc
How it was run: (§2)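 Recombinant S. tropica proteasome (His6-tagged α coexpressed with untagged β1 or SalI in E. coli BL21(DE3); Ni-NTA then size-exclusion purified). Enzyme at 20 μg ml−1 in 50 mM Tris-HCl pH 8.0 was held with 250 μM test compound or matching DMSO, 1.5 h, 30 °C. It was buffer-exchanged three times on 30 kDa cutoff filters, then added to 40 μM Z-VKM-amc. Fluorescence (ex 355/em 460 nm) was read every minute for 3 h at 30 °C.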

[6] = target: T4, α/β1 M45F proteasome complex (Salinispora tropica, UniProt A4X744, M98F); experiment: Proteasome inhibition; type: biochemical
T4 sequence (A4X744 54-279 M98F): T1 sequence (A4X744 54-279)
T4 sequence (A4X745 1-260 partner): T1 sequence (A4X745 1-260 partner)

[7] = target: T1, α/β1 20S proteasome complex; experiment: Irreversibility of inhibition; type: biochemical; conditions: 250 μM inhibitor for 1.5 h at 30 °C, Z-VKM-amc
How it was run: as §2

[8] = target: T5, α/SalI F45M proteasome complex (Salinispora tropica, UniProt A4X3P0, F93M); experiment: Proteasome inhibition; type: biochemical
T5 sequence (A4X3P0 49-282 F93M): T2 sequence (A4X3P0 49-282)
T5 sequence (A4X745 1-260 partner): T1 sequence (A4X745 1-260 partner)

[9] = target: T6, α/β1 M45F/A49V proteasome complex (Salinispora tropica, UniProt A4X744, A102V/M98F); experiment: Proteasome inhibition; type: biochemical
T6 sequence (A4X744 54-279 M98F/A102V): T1 sequence (A4X744 54-279)
T6 sequence (A4X745 1-260 partner): T1 sequence (A4X745 1-260 partner)

[10] = target: T1, α/β1 20S proteasome complex; experiment: Time-dependence of inhibition, α/β1; type: biochemical; conditions: 0.5–100 μM inhibitor, Z-VKM-amc, 3.5 h, 30 °C
How it was run: as §1

native gel or EMSA = target: the molecule itself; experiment: native gel or EMSA
[11] = IC50, α/SalI complex, substrate Z-VKM-amc 40 μM, mean ± SD, N = 3

CCC[C@H](O)[C@@]12NC(=O)[C@H](CCCl)[C@]1(C)OC2=O [Salinosporamide X5, salinosporamide X5]
IC50 [1]: > 250 µM
IC50 [2]: > 250 µM

CC(C)C[C@H](NC(=O)[C@H](Cc1ccccc1)NC(=O)c1cnccn1)B(O)O [Bortezomib, bortezomib, reference compound]
IC50 [2, 11]: 42.7 ± 3.4 µM
fold increase in IC50 with the α/SalI complex in comparison to the α/β1 complex (resistance) [2]: 13 fold

C[C@@]12OC(=O)[C@]1([C@@H](O)[C@@H]1C=CCCC1)NC(=O)[C@@H]2CCCl [Salinosporamide A, salinosporamide A]
IC50 [3]: 13.6 ± 2.2 µM
increase in IC50 of α/β1 A49V mutant ([3]; α/β1 A49V versus wild-type α/β1, Z-VKM-amc): greater than a ten-fold increase
time-dependence of inhibition [4]: time-dependent inhibition
recovery of proteolytic activity after buffer exchange to remove inhibitor [5]: no recovery of proteolytic activity
IC50 [6]: 1.2 ± 0.1 µM
recovery of proteolytic activity after buffer exchange to remove inhibitor [7]: no recovery of proteolytic activity
IC50 [8]: 45.5 ± 2.3 µM
IC50 [9]: 15.3 ± 2.2 µM
time-dependence of inhibition [10]: time-dependent inhibition
IC50 ([2]; IC50, α/SalI complex, substrate Suc-LLVY-amc 40 μM, mean ± SD, N = 3): 52 ± 3.5 µM
IC50 [2, 11]: 36.8 ± 2.4 µM
fold increase in IC50 with the α/SalI complex in comparison to the α/β1 complex (resistance) [2]: 16–30 fold and 30 fold

C[C@@]12OC(=O)[C@]1([C@@H](O)C1CCC1)NC(=O)[C@@H]2CCCl [Salinosporamide X3, salinosporamide X3]
IC50 [1]: > 250 µM
IC50 [2]: > 250 µM

CC[C@H]1C(=O)N[C@@]2([C@@H](O)[C@@H]3C=CCCC3)C(=O)O[C@@]12C [Salinosporamide B, salinosporamide B]
IC50 [2, 11]: 139 ± 27.3 µM
fold increase in IC50 with the α/SalI complex in comparison to the α/β1 complex (resistance) [2]: 7 fold

C[C@@]12OC(=O)[C@]1([C@@H](O)[C@@H]1C=CCC1)NC(=O)[C@@H]2CCCl [Salinosporamide X7, salinosporamide X7]
IC50 [1]: 3.6 ± 0.2 µM
IC50 [2]: > 250 µM

CC(C)[C@H](O)[C@@]12NC(=O)[C@H](CCCl)[C@]1(C)OC2=O [Antiprotealide, antiprotealide]
IC50 [1]: 104 ± 7.2 µM
IC50 [2]: > 250 µM

B1: Salinispora tropica CNB-440 20S proteasome α-subunit (Strop_2245) (natural protein, UniProt A4X745 1-260, looked up)
chain: T1 sequence (A4X745 1-260 partner)
binding result (native gel or EMSA): binds

B2: SalI, proteasome β-subunit of the salinosporamide biosynthetic gene cluster (Strop_1015) (natural protein, Salinispora tropica CNB-440, UniProt A4X3P0 49-282, looked up)
chain: T2 sequence (A4X3P0 49-282)
binding result (native gel or EMSA): binds

B3: Salinispora tropica CNB-440 20S proteasome β-subunit β1 (Strop_2244) (natural protein, UniProt A4X744 54-279, looked up)
chain: T1 sequence (A4X744 54-279)
binding result (native gel or EMSA): binds
